Data on ten compounds can be found in ChEMBL document CHEMBL1123350, “Synthesis and beta-adrenergic receptor blocking potency of 1-(substituted amino)-3-(4-indolyloxy)propan-2-ols” (J Med Chem, 1986).

For one data set, the species on record is Rattus norvegicus. Nature of the data set: Hill coefficient value assayed against rat beta adrenergic receptor. Put shortly: (§1)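 Male Sprague–Dawley rat cortex or cerebellum membranes, washed in HEPES–EDTA pH 7.5 and resuspended in NaCl–Tris–MgCl2 pH 7.5. Bound ligand collected by filtration and gamma-counted; isoproterenol 25 μM defines nonspecific binding. IC50 and Hill n by nonlinear regression; Ki by Cheng–Prusoff for the eutomer. Run at least twice.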

A short description of data set [1]: In vitro for binding affinity against beta adrenergic receptor in rat cortex. Put shortly: as §1
Data set [2] in a line: In vitro for binding affinity against beta adrenergic receptor in rat cerebellum. Format: tissue-based. Put shortly: as §1
The nature of data set [3]: Distribution coefficient value of the compound. Format: physicochemical. Conditions: octanol/water. Put shortly: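 Shake-flask partition between 0.1 M potassium phosphate pH 7.4 and 1-octanol, each phase presaturated with the other. Compound at 0.1–1.0 mg/mL in buffer, shaken 30 min, left 10 min, spun 600g 10 min at room temperature. Aqueous-phase absorbance read before and after partition at a per-compound wavelength. D = (Aorig−Aextr)/(Aextr·f), with f the octanol:buffer volume ratio. Run twice.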

With `COc1ccc(CCNCC(O)COc2cccc3[nH]ccc23)cc1OC` (stereo not given), the Hill coefficient in the data set filed under Rattus norvegicus was greater than 0.9. The Ki was determined as 3 nM in data set [1] and 7 nM in data set [2]. The same compound came in with a log distribution coefficient (logD) in data set [3] of 1.1.
The compound `CC(C)NCC(O)COc1cccc2[nH]ccc12` (stereo not given) [PINDOLOL] displayed a Hill coefficient in the data set listed under Rattus norvegicus greater than 0.9. In addition, the Ki in data set [1] and in data set [2] was 1 nM throughout. This compound also had a logD in data set [3] of -0.3.
In the data set listed under Rattus norvegicus, `O=[N+]([O-])c1ccc(CCNCC(O)COc2cccc3[nH]ccc23)cc1` (stereo not given) had a Hill coefficient greater than 0.9. In addition, the inhibition constant (Ki) in data set [1] came out at 5 nM; in data set [2], 8 nM. In data set [3], this compound showed a logD of 1.5.
For the compound `OC(CNCc1ccc(F)cc1)COc1cccc2[nH]ccc12` (stereo not given), the Hill coefficient in the data set listed under Rattus norvegicus was greater than 0.9. For the same compound, the Ki in data set [1] worked out at 125 nM; in data set [2], 80 nM. In addition, the logD in data set [3] amounted to 1.9.
On the same counts, the results for `Nc1ccc(CCNCC(O)COc2cccc3[nH]ccc23)cc1` (stereo not given) are greater than 0.9, 25 nM, 22 nM and 0.3.
On the same counts, the results for `OC(CNCCc1ccccc1)COc1cccc2[nH]ccc12` (stereo not given) are greater than 0.9, 5 nM, 4 nM and 1.7.
On the same counts, the results for `OC(CNCCc1ccc(F)cc1)COc1cccc2[nH]ccc12` (stereo not given) are greater than 0.9, 5 nM, 4 nM and 2.
As to `CC(C)(CO)NCC(O)COc1cccc2[nH]ccc12` (stereo not given), the Hill coefficient in the data set listed under Rattus norvegicus is greater than 0.9. Moreover, the Ki in data set [1] and in data set [2] was 2 nM in each case. In data set [3], this compound came in with a pH-dependent lipophilicity (logD) of -0.6.
The compound `OC(CNCc1ccccc1F)COc1cccc2[nH]ccc12` (stereo not given) gave a Hill coefficient in the data set filed under Rattus norvegicus greater than 0.9. Moreover, the results for the Ki in data set [1] and in data set [2] were 60 nM and 45 nM, respectively. Moreover, the log distribution coefficient (logD) in data set [3] stood at 2.
The compound `OC(CNCCc1ccc(Cl)c(Cl)c1)COc1cccc2[nH]ccc12` (stereo not given) showed a Hill coefficient in the data set filed under Rattus norvegicus greater than 0.9. The Ki in data set [1] is 6 nM; in data set [2], 11 nM. Also, the logD in data set [3] came to 2.5.

One may read the Hill coefficient as the slope factor of the fitted curve. A word on the Ki: it is the equilibrium dissociation constant of an inhibitor or competing ligand from its target. Low readings indicate a stronger hold on the target, high ones a looser hold on the target. In general, logD refers to lipophilicity at a set pH, counting ionised and neutral species.
